This is an account of results in ChEMBL document CHEMBL1125195, “Novel compounds possessing potent cAMP and cGMP phosphodiesterase inhibitory activity. Synthesis and cardiovascular effects of a series of imidazo[1,2-a]quinoxalinones and imidazo[1,5-a]quinoxalinones and their aza analogues” (J Med Chem, 1991).

For experiment [1], the system named is Canis familiaris. Briefly: Percent change in heart rate after intravenous administration in anesthetized dogs at 0.1 mg/kg (NC<10%). It is filed as functional, organism-based. Also on record: dose 0.1 mg/kg. The following applies: Canis lupus familiaris.
The subject of experiment [2] is Canis familiaris. Briefly: Percent change in heart rate after intravenous administration in anesthetized dogs at 0.3 mg/kg. The format is functional, Canis lupus familiaris.
Experiment [3] deals with Canis familiaris. Briefly: Percent change in heart rate after intravenous administration in anesthetized dogs at 1.0 mg/kg. The format is functional, Canis lupus familiaris.
The subject of experiment [4] is Canis familiaris. Briefly: Percent change in mean arterial blood pressure after intravenous administration in anesthetized dogs at 0.1 mg/kg. It is filed as functional, Canis lupus familiaris.
The test system of experiment [5] is Canis familiaris. Nature of the experiment: Percent change in mean arterial blood pressure after intravenous administration in anesthetized dogs at 0.3 mg/kg. It is filed as functional, Canis lupus familiaris.
Experiment [6] has as its system Canis familiaris. Briefly: Percent change in mean arterial blood pressure after intravenous administration in anesthetized dogs at 1.0 mg/kg. It is filed as functional, Canis lupus familiaris.
Experiment [7] concerns Canis familiaris. Briefly: Percent change in left ventricle contractile force in anesthetized dogs after intravenous administration at 0.1 mg/kg. The format is functional, Canis lupus familiaris, Heart left ventricle.
Experiment [8] concerns Canis familiaris. Nature of the experiment: Percent change in left ventricle contractile force in anesthetized dogs after intravenous administration at 0.3 mg/kg. The format is functional, Canis lupus familiaris, Heart left ventricle.
Experiment [9] has as its system Canis familiaris. Briefly: Percent change in left ventricle contractile force in anesthetized dogs after intravenous administration at 1.0 mg/kg. It is filed as functional, Canis lupus familiaris, Heart left ventricle.
Experiment [10] can be described thus: In vitro increase in contractile force in ferret papillary muscle strips. It is filed as functional, Mustela putorius furo, Muscle tissue. In outline:
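Ferret papillary muscle; value is drug concentration (μM) giving a 20% rise in contractile force. Mean of at least two determinations, ranges within ±10%. Inotropic effect also tested with 1 μM propranolol co-administered. NR means not reached at 100 μM.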

The species named for experiment [11] is Canis familiaris. Nature of the experiment: In vitro vascular relaxation in canine coronary arteries precontracted with prostaglandin F2alpha. The format is functional. The following applies: Canis lupus familiaris. The procedure, abridged: (§1)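 Isolated vessels in warm PSS. Arteries constricted with prostaglandin F2α, veins with phenylephrine. Cumulative drug challenges, each added after relaxation plateaued. Delta force is expressed as % of agonist actual force (total minus basal) and as % of maximal relaxation. EC50 is found by linear interpolation between the points bracketing 50% relaxation. Afterwards tissues were rinsed every 10 min, reconstricted, and challenged with acetylcholine (arteries) or thrombin (veins).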

For experiment [12], the species on record is Canis familiaris. Nature of the experiment: In vitro vascular relaxation in canine mesenteric veins precontracted with phenylephrine. The settings on record: Canis lupus familiaris, Mesenteric vein. The format is functional. The procedure, abridged: as §1
Experiment [13] can be described thus: Inhibition of crude cAMP phosphodiesterase from canine […]. The arrangement: species or system Canis lupus familiaris. In outline:
(§2)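 Crude homogenates: cAMP PDE from canine cardiac tissue, cGMP PDE from canine thoracic aorta. Value is drug concentration (μM) giving 50% inhibition. Mean of at least three determinations, ranges within ±10%.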

The nature of experiment [14]: Inhibition of crude cGMP phosphodiesterase from canine thoracic aorta. It is filed as tissue-based, Canis lupus familiaris. In outline:
as §2

Turning to `CCc1ncc2c(O)nc3cccnc3n12`, the Delta is recorded as below 10% change from control in experiment [1]; 30% in experiment [2]; 50% in [3]; -17% in experiment [4]; -25% in [5]; -40% in experiment [6]. Besides, the Delta is given as 31% in [7], 40% in experiment [8] and 76% in experiment [9]. This molecule yielded a CFC20 in [10] of 0.1 µM. Further, the values for the EC50 in experiment [11] and in experiment [12] were 300 nM and 500 nM, respectively. Also, the figures for the IC50 in experiment [13] and in experiment [14] were 1000 nM and 7000 nM, respectively.

By EC50 is commonly meant the concentration that produces a half-maximal response. Broadly, the IC50 is the concentration at which inhibition is half-maximal. Higher therefore signals weaker potency.
